This passage reports Tm and folding enthalpy results from the array DNA melting data of Ke et al. (doi:10.1101/2024.01.08.574731).

Data set [1] can be described thus: melting temperature; fluorescence melt of hairpins on a sequencing array, two-state fit, raised by 9.35 °C to match UV melts. The note with it: sodium 0.088 M. An outline of the steps: (§1)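 To match UV melts, fitted temperatures were raised by 9.35 °C. These fits were bootstrapped two-state models that gave melting temperature and folding enthalpy, combined by inverse variance over four replicates. The input was normalised Cy3 fluorescence of library hairpins with annealed Cy3 and quencher oligos on a sequenced MiSeq flow cell, imaged in 50 mM Na-HEPES pH 8.0, 25 mM NaCl in 2.5 °C steps up to 60 °C.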

The nature of data set [2]: folding enthalpy; higher = less favourable; fluorescence melt of hairpins on a sequencing array, two-state fit. The settings on record: sodium 0.088 M. An outline of the steps:
as §1

For the sequence GACTAGGGAAACCCAGTC ((((.((....)).)))), the Tm in data set [1] came out at 40.2 °C. The folding enthalpy in data set [2] is -30.1 kcal/mol.

For GACTAGGGAAACCTGGTC (((.(((....))).))), the Tm in data set [1] worked out at 46.7 °C. In data set [2], the folding enthalpy is -35.7 kcal/mol.

With GACTAGGGAAACTTAGTC (((((.(....).))))), the Tm in data set [1] was found to be 37.9 °C. The folding enthalpy in data set [2] was -30.1 kcal/mol.

In the case of GACTATGAAAATAGTC ((((((....)))))), the Tm in data set [1] is 49.5 °C. In addition, the folding enthalpy in data set [2] was -32.8 kcal/mol.

GACTATGCGAAAGCAGTC (((..(((....)))))): the Tm in data set [1] came to 44 °C. Besides, in data set [2], the folding enthalpy was -15.3 kcal/mol.

Regarding GACTATGGAAACATGGTC (((.(((....))).))), the Tm in data set [1] stood at 45.4 °C. Further, the folding enthalpy in data set [2] is -35.5 kcal/mol.

Consider GACTCAACGAAAGTTGTC (((..(((....)))))), for which, in data set [1], the Tm is 29.9 °C. For the same sequence, the folding enthalpy in data set [2] was -10.2 kcal/mol.

Turning to GACTCACGAAAGTGTGTC (((.(((....))).))), in data set [1], the Tm was found to be 53.7 °C. Moreover, in data set [2], the folding enthalpy was -38.5 kcal/mol.

Regarding GACTCAGGAAACTGGGTC (((.(((....))).))), in data set [1], the Tm is 49.2 °C. The folding enthalpy in data set [2] is -37.8 kcal/mol.

For the sequence GACTCCACGAAAGTGGTC (((..(((....)))))), the Tm in data set [1] came out at 29.5 °C. Also, in data set [2], the folding enthalpy is -8.79 kcal/mol.

For the sequence GACTCCGAAAGGAACGTC ((((((....)))..))), the Tm in data set [1] stood at 36 °C. Moreover, in data set [2], the folding enthalpy was -15.2 kcal/mol.

For GACTCCGAAAGGAATGTC ((((((....)))..))), in data set [1], the Tm is 38.6 °C. The folding enthalpy in data set [2] is -17.7 kcal/mol.

For GACTCCGAAAGGACGGTC ((((((....)))..))), in data set [1], the Tm was found to be 35.3 °C. Moreover, the folding enthalpy in data set [2] was -17.9 kcal/mol.

For the sequence GACTCCGAAAGGAGGGTC ((((((....)))..))), in data set [1], the Tm is 50.8 °C. For the same sequence, in data set [2], the folding enthalpy is -17 kcal/mol.

For GACTCCGGAAACGGAATC ((.((((....)))).)), the Tm in data set [1] was determined as 36.4 °C. Also, in data set [2], the folding enthalpy is -19.1 kcal/mol.

Turning to GACTCCGGAAACGGAGCC (.(((((....))))).), the Tm in data set [1] came to 50.5 °C. In data set [2], the folding enthalpy is -13.6 kcal/mol.

For GACTCGGGAAACCGAATC ((.((((....)))).)), the Tm in data set [1] is 35.4 °C. For the same sequence, the folding enthalpy in data set [2] was -18.2 kcal/mol.

Consider GACTCGGGAAACTGGGTC (((.(.(....).).))), for which the Tm in data set [1] turned out to be 38 °C. For the same sequence, the folding enthalpy in data set [2] was -29.9 kcal/mol.

For GACTCTGAAAAGAGTC ((((((....)))))), in data set [1], the Tm turned out to be 58 °C. Further, in data set [2], the folding enthalpy is -32 kcal/mol.

In the case of GACTCTGGAAACAGAATC ((.((((....)))).)), the Tm in data set [1] was found to be 28.5 °C. Further, the folding enthalpy in data set [2] was -22.3 kcal/mol.

Take GACTGAACGAAAGTTGTC (((..(((....)))))): in data set [1], the Tm is 32.8 °C. In addition, in data set [2], the folding enthalpy is -19.5 kcal/mol.

In the case of GACTGAGCGAAAGCTGTC (((..(((....)))))), in data set [1], the Tm is 44.1 °C. In addition, the folding enthalpy in data set [2] is -12.7 kcal/mol.

As to GACTGCCGAAAGGCGTC (((.(((....)))))), the Tm in data set [1] came out at 53.8 °C. Further, the folding enthalpy in data set [2] is -13.8 kcal/mol.

In the case of GACTGCGAAAGCAAGTC ((((((....))).))), the Tm in data set [1] stood at 56.1 °C. Moreover, the folding enthalpy in data set [2] was -21.3 kcal/mol.

For GACTGCGAAAGCACAGTC ((((((....)))..))), the Tm in data set [1] is 44.5 °C. Further, in data set [2], the folding enthalpy is -13.2 kcal/mol.

As for GACTGCGGAAACGCAGCC (.(((((....))))).), in data set [1], the Tm worked out at 52 °C. For the same sequence, in data set [2], the folding enthalpy is -11.2 kcal/mol.

In the case of GACTGGGCGAAAGCCGTC (((..(((....)))))), the Tm in data set [1] worked out at 56.1 °C. In data set [2], the folding enthalpy was -10.4 kcal/mol.

For the sequence GACTGTGAAAACAGTC ((((((....)))))), in data set [1], the Tm stood at 58.5 °C. Moreover, the folding enthalpy in data set [2] was -34.1 kcal/mol.

As to GACTGTGGAAACACAGCC (.(((((....))))).), in data set [1], the Tm turned out to be 43.7 °C. In data set [2], the folding enthalpy was -13.7 kcal/mol.

Regarding GACTGTGGAAACACGGTC (((.(((....))).))), the Tm in data set [1] was determined as 52.2 °C. For the same sequence, the folding enthalpy in data set [2] was -40.6 kcal/mol.

Turning to GACTTAGCGAAAGCTGTC (((..(((....)))))), the Tm in data set [1] came out at 43.8 °C. Besides, in data set [2], the folding enthalpy was -14.6 kcal/mol.

For GACTTCACGAAAGTGGTC (((..(((....)))))), in data set [1], the Tm came out at 31.4 °C. Further, the folding enthalpy in data set [2] was -12.1 kcal/mol.

GACTTCCGAAAGGAGTC (((.(((....)))))): the Tm in data set [1] was 46.4 °C. The folding enthalpy in data set [2] was -24.8 kcal/mol.

In the case of GACTTCGAAAGAAGTC ((((((....)))))), the Tm in data set [1] was 62 °C. Moreover, the folding enthalpy in data set [2] is -38.8 kcal/mol.

GACTTCGCGAAAGCGGTC (((..(((....)))))): the Tm in data set [1] came out at 35.1 °C. The folding enthalpy in data set [2] is -7.56 kcal/mol.

As for GACTTCGGAAACGAAGTC (((((((....))))))), the Tm in data set [1] was 66.3 °C. Further, the folding enthalpy in data set [2] was -38.6 kcal/mol.

On to GACTTGACGAAAGTCGTC (((..(((....)))))), for which the Tm in data set [1] is 51.7 °C. In data set [2], the folding enthalpy was -15.8 kcal/mol.
